Experimental data as given in paper PMC3139708 (Nature chemical biology, 2011).
Entries after “also recorded” stand apart in the source; their conditions may differ. Where a SMILES comes first, the peptide text is derived from it. [ ]: non-standard residue; d: D form. βAla = NCCC(=O)O

How the values were obtained:
YFP-LID [1] = experiment: Simultaneous use of LID and DD systems in NIH3T3 cells: YFP-LID; type: cell-based; conditions: various concentrations of Shield-1, 24 h, flow cytometry and microscopy
Procedure, shortened: (§1)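 NIH3T3 cells stably co-transduced with YFP-LID and DD-mCherry were plated at 1 × 10⁵ cells/well. They were exposed to a range of Shield-1 concentrations for 24 h, then detached with trypsin-EDTA. YFP and mCherry were read in their respective channels by flow cytometry (typically 10,000 events) and by epifluorescence microscopy.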

YFP-LID [2] = experiment: Time course of YFP-LID degradation and recovery in NIH3T3 cells, flow cytometry; type: cell-based; conditions: NIH3T3, absence of cycloheximide
Procedure, shortened: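 Stably transduced NIH3T3 cells expressing YFP-LID were plated at 1 × 10⁵ cells/well. For degradation, Shield-1 was added and cells were sampled at various times. For recovery, Shield-1 was removed by changing to fresh growth medium containing 5 μM recombinant FKBP(F36V) at set times before analysis. YFP was read by flow cytometry, and the maximum fluorescence was set to 100%.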

FKBP domain = conditions: ref [18],[26]; cited from earlier work
[3] = tested on: transcription factors fused to LID (Oct4, Klf4, Sox2, Myc, Lin28, Nanog); type: cell-based, human; Nanog mouse; conditions: 2 μM Shield-1, 24 h, NIH3T3, immunoblot
Procedure, shortened: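 LID was fused to the C-terminus of each of six transcription factors. Each was retrovirally transduced into NIH3T3 cells separately (4 μg/mL polybrene, 4 h, 37 °C; 24–36 h integration) in DMEM with 10% donor bovine serum. Cells got vehicle or 2 μM Shield-1 for 24 h. Lysates were immunoblotted with anti-Oct4, anti-Klf4, anti-HA (Sox2, Myc, Lin28) or anti-Flag (Nanog). α-Tubulin was the loading control; untransduced cells were the reference.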

DD-mCherry = experiment: Simultaneous use of LID and DD systems in NIH3T3 cells: DD-mCherry; type: cell-based; conditions: various concentrations of Shield-1, 24 h, flow cytometry and microscopy
Procedure, shortened: as §1

YFP = experiment: Stability of YFP fused directly to the 19-residue peptide or its truncations; type: cell-based; conditions: 1 μM Shield-1, 24 h, flow cytometry
Procedure, shortened: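 The 19-residue peptide was fused directly to YFP, without FKBP, and stably transduced into NIH3T3 cells by retrovirus. Cells were plated at 1 × 10⁵ per well, treated with vehicle or 1 μM Shield-1 for 24 h, trypsinised and analysed by flow cytometry (typically 10,000 events). Error bars are s.d. from at least two experiments.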

actin-GFP-LID = experiment: Depletion of β-actin-AcGFP-LID in NIH3T3 cells, fluorescence microscopy; type: cell-based, human; conditions: 2 μM Shield-1, 24 hours
Procedure, shortened: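 NIH3T3 fibroblasts were retrovirally co-transduced (4 μg/mL polybrene, 4 h, 37 °C; then 24–36 h in growth medium) with human β-actin fused to Aequorea coerulescens GFP plus LID, and with β-actin-mCherry to mark microfilaments. Cells were cultured ± Shield-1, and green and red actin filaments were imaged by epifluorescence microscopy with a 40x objective.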

[4] = tested on: YFP-LID fusion proteins in HeLa cells; experiment: YFP-LID degradation in transiently transfected HeLa cells; type: cell-based; conditions: 24 hours Shield-1
Oct4-LID = experiment: Reprogramming of MEFs; type: cell-based, murine embryonic fibroblasts; conditions: 2 μM Shield-1 from day 3 post-infection
Procedure, shortened: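 Fibroblasts came from transgenic mice carrying GFP driven by the Oct4 promoter. They were retrovirally transduced with Sox2, Myc, Klf4 and Oct4-LID, with untagged Oct4 as comparison. Vehicle or 2 μM Shield-1 was added on day 3 post-infection, and alkaline phosphatase staining was done on day 14. GFP-positive cells were moved to fresh feeder layer on day 19 and stained with APC anti-SSEA-1 on day 24.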

YFP-LID [5] = experiment: Shield-dependent degradation of YFP-LID in NIH3T3 cells, flow cytometry; type: cell-based
Procedure, shortened: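 NIH3T3 cells were stably retrovirally transduced with YFP-FKBP(F36V) plus the 19-residue C-terminal peptide, with IRES-HcRed as infection marker. They were plated at 1 × 10⁵ per well and given vehicle or Shield-1 (1 pM–1 μM, or 1 μM for 24 h), then trypsinised. YFP was read by flow cytometry (typically 10,000 events) against untransduced-cell autofluorescence. Error bars are s.d. from at least two experiments.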

[6] = tested on: YFP-LID fusion proteins in U2OS cells; experiment: YFP-LID degradation in transiently transfected U2OS cells; type: cell-based; conditions: 24 hours Shield-1
[7] = tested on: YFP-FKBP(F36V)-degron-LPLPLP fusions (CL1, CyclinB, encephalomyocarditis virus degron); type: cell-based; conditions: NIH3T3, flow cytometry
FKBP = conditions: relative to Shield-1; ref [19]; cited from earlier work
FKBP(F36V) = FKBP(F36V) (Homo sapiens, UniProt P62942, F37V); experiment: Fluorescence polarization competition binding against Fl-SLF; conditions: polarization signal; Fl-SLF 1 nM, FKBP(F36V) 100 nM
Sequence of FKBP(F36V) (P62942 whole entry F37V): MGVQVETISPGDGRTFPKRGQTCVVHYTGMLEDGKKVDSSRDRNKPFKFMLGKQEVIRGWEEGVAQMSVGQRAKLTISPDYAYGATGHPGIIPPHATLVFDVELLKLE
Procedure, shortened: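 Purified FKBP(F36V) and fluorescent Shield-1 analog Fl-SLF were held at fixed concentrations and incubated with a titration of synthetic test peptide. Tracer displacement was read as the decrease in fluorescence polarization.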

Structure (SMILES): CC[C@H](C(=O)N1CCCC[C@H]1C(=O)O[C@H](CCc1ccc(OC)c(OC)c1)c1cccc(OCCN2CCOCC2)c1)c1cc(OC)c(OC)c(OC)c1 [Shield-1]
- YFP-LID level (YFP-LID [1]): dose-dependent depletion of YFP-LID
- time for YFP levels to be reduced 50% upon addition of Shield-1 (YFP-LID [2]): 45 min
- affinity for the FKBP domain (FKBP domain): sub-nanomolar
- degradation of LID-fused transcription factors [3]: all degraded in a Shield-1 dependent manner
- mCherry (DD-mCherry) level (DD-mCherry): simultaneous stabilization of mCherry
- effect of Shield-1 on the stability of YFP-19mer (YFP): this instability is not affected by Shield-1; also recorded: no effect on the stability of this fusion
- GFP fluorescence of β-actin-GFP-LID after Shield-1 (actin-GFP-LID): GFP fluorescence was absent
- degradation of YFP-LID fusion proteins [4]: could be degraded in transient transfected HeLa and U2OS cells
- reprogramming to iPS cells of cells expressing Oct4-LID in the presence of Shield-1 (Oct4-LID): unable to undergo reprogramming to iPS cells
- YFP fluorescence levels in Shield-treated cells above the background autofluorescence (YFP-LID [5]; relative to untransduced NIH3T3 cells, flow cytometry): 10-20%
- degradation of YFP-LID fusion proteins [6]: could be degraded in transient transfected HeLa and U2OS cells
- stability of YFP-FKBP-degron-LPLPLP fusions with Shield-1 [7]: an increase in fluorescence was observed

Structure (SMILES): CCC(CC)NC(=O)N1CCCC[C@H]1C(=O)O[C@H](CCc1ccc(OC)c(OC)c1)c1cccc(OCCN2CCOCC2)c1 [Shield-2]
- binding potency for FKBP (FKBP): less potent binding ligand for FKBP
- destabilization of the LID domain (YFP-LID [5]; NIH3T3 cells, compared with Shield-1): can also destabilize the LID domain although with slightly reduced potency

Structure (SMILES): CC(C)C[C@H](NC(=O)[C@H](CC(C)C)NC(=O)[C@@H](NC(=O)[C@@H](NC(=O)CNC(=O)[C@H](CCC(=O)O)NC(=O)[C@H](C)NC(=O)[C@@H](NC(=O)[C@H](CCC(=O)O)NC(=O)[C@H](CCC(=O)O)NC(=O)[C@@H](NC(=O)CNC(=O)[C@H](CCCNC(=N)N)NC(=O)[C@@H](NC(=O)CCN)[C@@H](C)O)C(C)C)C(C)C)C(C)C)C(C)C)C(=O)N[C@@H](CCCNC(=N)N)C(=O)N[C@@H](CCCNC(=N)N)C(=O)N[C@@H](CCCNC(=N)N)C(=O)NCC(=O)N[C@@H](CC(N)=O)C(=O)O [19-residue peptide] (H-[βAla]TRGVEEVAEGVVLLRRRGN-OH; N-terminus and C-terminus assumed)
- displacement of tracer Fl-SLF from FKBP (FKBP(F36V)): dose-dependent decrease in polarization signal
